# Measured values published in ChEMBL document CHEMBL1152126 (Bioorg Med Chem, 2008).
# Calls of active or inactive are those of the source. The rule behind the calls is not given here.
# Target: T1, Interstitial collagenase (Homo sapiens, UniProt P03956)
# T1 sequence (P03956 whole entry): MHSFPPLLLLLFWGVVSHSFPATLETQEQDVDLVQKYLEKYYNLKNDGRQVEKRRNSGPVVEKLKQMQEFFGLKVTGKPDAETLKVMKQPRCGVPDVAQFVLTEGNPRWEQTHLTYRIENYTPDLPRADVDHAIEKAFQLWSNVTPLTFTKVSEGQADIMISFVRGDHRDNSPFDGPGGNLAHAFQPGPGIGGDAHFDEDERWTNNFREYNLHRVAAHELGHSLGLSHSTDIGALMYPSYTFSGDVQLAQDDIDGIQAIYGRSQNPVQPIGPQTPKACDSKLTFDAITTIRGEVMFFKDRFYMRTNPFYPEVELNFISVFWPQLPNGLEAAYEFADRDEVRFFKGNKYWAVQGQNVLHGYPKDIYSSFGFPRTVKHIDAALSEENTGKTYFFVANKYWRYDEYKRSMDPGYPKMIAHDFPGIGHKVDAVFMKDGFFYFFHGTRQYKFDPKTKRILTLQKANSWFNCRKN
# Assay: Inhibition of human recombinant pro-MMP1 by spectrofluorimeter
row,IC50 [µM],Compound
1,0.15,CNC(=O)[C@H](Cc1c[nH]c2ccccc12)NC(=O)[C@@H](CC(=O)NNS(=O)(=O)c1ccc2ccccc2c1)CC(C)C
2,0.11,CNC(=O)[C@H](Cc1c[nH]c2ccccc12)NC(=O)[C@@H](CC(=O)NNS(=O)(=O)c1ccc(Oc2ccccc2)cc1)CC(C)C
3,> 10,CNC(=O)[C@H](Cc1c[nH]c2ccccc12)NC(=O)[C@@H](CC(=O)NNc1ccc([N+](=O)[O-])cc1)CC(C)C
4,> 10,CNC(=O)[C@H](Cc1c[nH]c2ccccc12)NC(=O)[C@@H](CC(=O)NNc1ccc([N+](=O)[O-])cc1[N+](=O)[O-])CC(C)C
5,5.6,CNC(=O)[C@H](Cc1c[nH]c2ccccc12)NC(=O)[C@@H](CC(=O)NNS(C)(=O)=O)CC(C)C
6,2.04,CCCCCC/C=C(\CC(=O)NNS(=O)(=O)c1ccc(-c2ccc(Br)cc2)cc1)C(=O)N[C@@H](Cc1c(-c2ccccc2)[nH]c2ccccc12)C(=O)NC
7,0.093,CNC(=O)[C@H](Cc1c[nH]c2ccccc12)NC(=O)[C@@H](CC(=O)NNS(=O)(=O)c1ccccc1N)CC(C)C
8,0.091,CNC(=O)[C@H](Cc1c[nH]c2ccccc12)NC(=O)[C@@H](CC(=O)NNS(=O)(=O)c1ccc(N2C(=O)CCC2=O)cc1)CC(C)C
9,1.03,CNC(=O)[C@H](Cc1c[nH]c2ccccc12)NC(=O)/C(=C/CCc1ccccc1)CC(=O)NNS(=O)(=O)c1ccc(-c2ccc(Br)cc2)cc1
10,1.07,CNC(=O)[C@H](Cc1c(-c2ccccc2)[nH]c2ccccc12)NC(=O)/C(=C/CCc1ccccc1)CC(=O)NNS(=O)(=O)c1ccc(-c2ccc(Br)cc2)cc1
11,0.49,CNC(=O)[C@H](Cc1c[nH]c2ccccc12)NC(=O)[C@@H](CC(=O)NNS(=O)(=O)c1ccc([N+](=O)[O-])cc1)CC(C)C

# Target: 72 kDa type IV collagenase (Homo sapiens, UniProt P08253)
# Sequence (P08253 whole entry): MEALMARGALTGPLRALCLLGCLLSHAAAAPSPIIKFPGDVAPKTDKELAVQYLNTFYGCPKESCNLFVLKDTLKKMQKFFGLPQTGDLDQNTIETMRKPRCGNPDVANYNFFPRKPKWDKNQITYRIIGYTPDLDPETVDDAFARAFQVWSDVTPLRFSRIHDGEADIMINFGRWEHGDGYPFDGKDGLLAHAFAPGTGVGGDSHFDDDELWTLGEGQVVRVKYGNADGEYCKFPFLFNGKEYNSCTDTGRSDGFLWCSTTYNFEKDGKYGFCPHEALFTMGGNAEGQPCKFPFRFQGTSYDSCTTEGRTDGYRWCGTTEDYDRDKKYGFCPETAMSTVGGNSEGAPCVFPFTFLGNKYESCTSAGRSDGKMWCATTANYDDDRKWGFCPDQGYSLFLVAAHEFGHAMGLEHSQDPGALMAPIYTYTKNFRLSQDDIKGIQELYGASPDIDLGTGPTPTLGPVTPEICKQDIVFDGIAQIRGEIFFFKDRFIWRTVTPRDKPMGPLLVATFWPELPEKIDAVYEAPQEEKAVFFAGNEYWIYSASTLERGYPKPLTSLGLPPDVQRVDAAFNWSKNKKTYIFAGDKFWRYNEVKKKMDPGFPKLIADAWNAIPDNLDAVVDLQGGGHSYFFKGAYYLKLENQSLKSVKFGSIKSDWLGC
# Assay: Inhibition of human recombinant pro-MMP2 by spectrofluorimeter
# Method in brief: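 Pro-MMP-2 activated with […], 37 °C, 2 h. Assay: 1–2 nM enzyme in 50 mM Tris–HCl pH 7.5, 150 mM NaCl, 5 mM CaCl₂, 25 °C; 30 min inhibitor preincubation, then quenched fluorogenic substrate.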
row,IC50 [µM],Compound
1,0.037,CNC(=O)[C@H](Cc1c[nH]c2ccccc12)NC(=O)[C@@H](CC(=O)NNS(=O)(=O)c1ccc2ccccc2c1)CC(C)C
2,0.045,CNC(=O)[C@H](Cc1c[nH]c2ccccc12)NC(=O)[C@@H](CC(=O)NNS(=O)(=O)c1ccc(Oc2ccccc2)cc1)CC(C)C
3,10,CNC(=O)[C@H](Cc1c[nH]c2ccccc12)NC(=O)[C@@H](CC(=O)NNc1ccc([N+](=O)[O-])cc1)CC(C)C
4,10,CNC(=O)[C@H](Cc1c[nH]c2ccccc12)NC(=O)[C@@H](CC(=O)NNc1ccc([N+](=O)[O-])cc1[N+](=O)[O-])CC(C)C
5,0.74,CNC(=O)[C@H](Cc1c[nH]c2ccccc12)NC(=O)[C@@H](CC(=O)NNS(C)(=O)=O)CC(C)C
6,1.27,CCCCCC/C=C(\CC(=O)NNS(=O)(=O)c1ccc(-c2ccc(Br)cc2)cc1)C(=O)N[C@@H](Cc1c(-c2ccccc2)[nH]c2ccccc12)C(=O)NC
7,0.092,CNC(=O)[C@H](Cc1c[nH]c2ccccc12)NC(=O)[C@@H](CC(=O)NNS(=O)(=O)c1ccccc1N)CC(C)C
8,0.079,CNC(=O)[C@H](Cc1c[nH]c2ccccc12)NC(=O)[C@@H](CC(=O)NNS(=O)(=O)c1ccc(N2C(=O)CCC2=O)cc1)CC(C)C
9,0.31,CNC(=O)[C@H](Cc1c[nH]c2ccccc12)NC(=O)/C(=C/CCc1ccccc1)CC(=O)NNS(=O)(=O)c1ccc(-c2ccc(Br)cc2)cc1
10,0.065,CNC(=O)[C@H](Cc1c(-c2ccccc2)[nH]c2ccccc12)NC(=O)/C(=C/CCc1ccccc1)CC(=O)NNS(=O)(=O)c1ccc(-c2ccc(Br)cc2)cc1
11,0.31,CNC(=O)[C@H](Cc1c[nH]c2ccccc12)NC(=O)[C@@H](CC(=O)NNS(=O)(=O)c1ccc([N+](=O)[O-])cc1)CC(C)C

# Target: Matrix metalloproteinase-9 (Homo sapiens, UniProt P14780)
# Sequence (P14780 whole entry): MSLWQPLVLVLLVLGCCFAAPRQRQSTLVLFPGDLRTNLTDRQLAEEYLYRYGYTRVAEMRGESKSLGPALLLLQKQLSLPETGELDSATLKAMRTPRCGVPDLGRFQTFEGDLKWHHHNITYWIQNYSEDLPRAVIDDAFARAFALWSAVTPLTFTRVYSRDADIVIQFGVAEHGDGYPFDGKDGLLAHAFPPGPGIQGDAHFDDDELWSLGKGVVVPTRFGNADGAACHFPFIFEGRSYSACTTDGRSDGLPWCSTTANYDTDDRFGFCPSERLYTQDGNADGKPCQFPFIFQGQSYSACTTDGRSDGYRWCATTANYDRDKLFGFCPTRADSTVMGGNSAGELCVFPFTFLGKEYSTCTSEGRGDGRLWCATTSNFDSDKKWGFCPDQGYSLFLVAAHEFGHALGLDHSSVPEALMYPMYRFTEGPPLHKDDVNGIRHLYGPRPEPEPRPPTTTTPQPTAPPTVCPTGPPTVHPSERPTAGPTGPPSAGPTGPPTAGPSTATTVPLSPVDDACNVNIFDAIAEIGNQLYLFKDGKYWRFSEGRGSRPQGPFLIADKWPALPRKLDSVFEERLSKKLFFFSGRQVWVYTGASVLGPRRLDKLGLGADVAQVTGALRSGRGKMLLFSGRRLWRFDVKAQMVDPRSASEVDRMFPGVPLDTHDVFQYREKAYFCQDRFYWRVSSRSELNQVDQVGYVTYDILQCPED
# Assay: Inhibition of human recombinant pro-MMP9 by spectrofluorimeter
# Method in brief: (§1)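 Pro-enzymes (human recombinant) freshly activated with […] at 37 °C for 2 h. Activated MMP at 1–2 nM in 50 mM Tris–HCl pH 7.5, 150 mM NaCl, 5 mM CaCl₂ at 25 °C, preincubated 30 min with inhibitor before quenched fluorogenic substrate. Percent inhibition from triplicates at 5–7 concentrations within the 20–80% range.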
row,IC50 [µM],Compound
1,0.011,CNC(=O)[C@H](Cc1c[nH]c2ccccc12)NC(=O)[C@@H](CC(=O)NNS(=O)(=O)c1ccc2ccccc2c1)CC(C)C
2,0.732,CCCCCC/C=C(\CC(=O)NNS(=O)(=O)c1ccc(-c2ccc(Br)cc2)cc1)C(=O)N[C@@H](Cc1c(-c2ccccc2)[nH]c2ccccc12)C(=O)NC
3,0.0085,CNC(=O)[C@H](Cc1c[nH]c2ccccc12)NC(=O)[C@@H](CC(=O)NNS(=O)(=O)c1ccc(N2C(=O)CCC2=O)cc1)CC(C)C
4,1.25,CNC(=O)[C@H](Cc1c[nH]c2ccccc12)NC(=O)/C(=C/CCc1ccccc1)CC(=O)NNS(=O)(=O)c1ccc(-c2ccc(Br)cc2)cc1
5,0.827,CNC(=O)[C@H](Cc1c(-c2ccccc2)[nH]c2ccccc12)NC(=O)/C(=C/CCc1ccccc1)CC(=O)NNS(=O)(=O)c1ccc(-c2ccc(Br)cc2)cc1

# Target: T2, Matrilysin (Homo sapiens, UniProt P09237)
# T2 sequence (P09237 whole entry): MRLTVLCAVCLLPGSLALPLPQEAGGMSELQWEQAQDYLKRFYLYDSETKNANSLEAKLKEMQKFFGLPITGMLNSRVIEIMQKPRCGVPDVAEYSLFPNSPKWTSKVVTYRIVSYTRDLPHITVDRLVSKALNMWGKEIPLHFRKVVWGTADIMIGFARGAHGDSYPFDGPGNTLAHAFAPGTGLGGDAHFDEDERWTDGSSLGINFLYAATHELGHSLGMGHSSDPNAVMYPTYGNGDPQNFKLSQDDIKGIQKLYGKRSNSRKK
# Assay: Inhibition of human recombinant pro-MMP7 by spectrofluorimeter
# Method in brief: as §1
row,IC50 [µM],Compound
1,6.15,CNC(=O)[C@H](Cc1c[nH]c2ccccc12)NC(=O)[C@@H](CC(=O)NNS(=O)(=O)c1ccc2ccccc2c1)CC(C)C
2,0.11,CNC(=O)[C@H](Cc1c[nH]c2ccccc12)NC(=O)[C@@H](CC(=O)NNS(=O)(=O)c1ccc(N2C(=O)CCC2=O)cc1)CC(C)C

# Target: Matrix metalloproteinase-14 (Homo sapiens, UniProt P50281)
# Assay: Inhibition of human recombinant MMP14 catalytic domain by spectrofluorimeter
# Method in brief: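 Human recombinant MT1-MMP catalytic domain at 1–2 nM in 50 mM Tris–HCl pH 7.5, 150 mM NaCl, 5 mM CaCl₂ at 25 °C. Inhibitors at 5–7 concentrations preincubated with enzyme for 30 min, then quenched fluorogenic peptide substrate added. Percent inhibition measured in triplicate within a 20–80% inhibition range.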
IC50 [µM],Activity,Compound
10,,CNC(=O)[C@H](Cc1c[nH]c2ccccc12)NC(=O)[C@@H](CC(=O)NNS(=O)(=O)c1ccc2ccccc2c1)CC(C)C
2.8,,CNC(=O)[C@H](Cc1c[nH]c2ccccc12)NC(=O)[C@@H](CC(=O)NNS(=O)(=O)c1ccc(Oc2ccccc2)cc1)CC(C)C
> 10,,CNC(=O)[C@H](Cc1c[nH]c2ccccc12)NC(=O)[C@@H](CC(=O)NNc1ccc([N+](=O)[O-])cc1)CC(C)C
> 10,,CNC(=O)[C@H](Cc1c[nH]c2ccccc12)NC(=O)[C@@H](CC(=O)NNc1ccc([N+](=O)[O-])cc1[N+](=O)[O-])CC(C)C
3.7,,CNC(=O)[C@H](Cc1c[nH]c2ccccc12)NC(=O)[C@@H](CC(=O)NNS(C)(=O)=O)CC(C)C
3.78,,CCCCCC/C=C(\CC(=O)NNS(=O)(=O)c1ccc(-c2ccc(Br)cc2)cc1)C(=O)N[C@@H](Cc1c(-c2ccccc2)[nH]c2ccccc12)C(=O)NC
0.73,,CNC(=O)[C@H](Cc1c[nH]c2ccccc12)NC(=O)[C@@H](CC(=O)NNS(=O)(=O)c1ccccc1N)CC(C)C
0.72,,CNC(=O)[C@H](Cc1c[nH]c2ccccc12)NC(=O)[C@@H](CC(=O)NNS(=O)(=O)c1ccc(N2C(=O)CCC2=O)cc1)CC(C)C
0.105,,CNC(=O)[C@H](Cc1c[nH]c2ccccc12)NC(=O)/C(=C/CCc1ccccc1)CC(=O)NNS(=O)(=O)c1ccc(-c2ccc(Br)cc2)cc1
,inactive,CNC(=O)[C@H](Cc1c(-c2ccccc2)[nH]c2ccccc12)NC(=O)/C(=C/CCc1ccccc1)CC(=O)NNS(=O)(=O)c1ccc(-c2ccc(Br)cc2)cc1
1.5,,CNC(=O)[C@H](Cc1c[nH]c2ccccc12)NC(=O)[C@@H](CC(=O)NNS(=O)(=O)c1ccc([N+](=O)[O-])cc1)CC(C)C

# Target: Stromelysin-1 (Homo sapiens, UniProt P08254)
# Sequence (P08254 whole entry, the tested form may be a part): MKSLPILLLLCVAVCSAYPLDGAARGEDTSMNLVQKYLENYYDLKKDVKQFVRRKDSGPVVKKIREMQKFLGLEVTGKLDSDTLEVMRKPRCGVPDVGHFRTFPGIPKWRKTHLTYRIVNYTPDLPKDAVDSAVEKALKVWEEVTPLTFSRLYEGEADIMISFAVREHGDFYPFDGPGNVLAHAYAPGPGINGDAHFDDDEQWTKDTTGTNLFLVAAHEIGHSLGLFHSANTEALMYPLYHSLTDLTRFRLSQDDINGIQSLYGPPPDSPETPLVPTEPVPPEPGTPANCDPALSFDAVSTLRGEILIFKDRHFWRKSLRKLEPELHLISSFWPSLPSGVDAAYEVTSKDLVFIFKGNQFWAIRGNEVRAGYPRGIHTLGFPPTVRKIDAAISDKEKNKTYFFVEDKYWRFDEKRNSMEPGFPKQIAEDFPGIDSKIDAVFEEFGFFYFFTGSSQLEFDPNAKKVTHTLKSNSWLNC
# Assay: Inhibition of human recombinant MMP3 catalytic domain by spectrofluorimeter
# Method in brief: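 MMP-3 human recombinant catalytic domain (1–2 nM) was assayed in 50 mM Tris–HCl pH 7.5, 5 mM CaCl₂, […] at 25 °C. Enzyme and inhibitor were preincubated for 30 min before quenched fluorogenic substrate was added. Triplicate percent inhibition was taken at 5–7 inhibitor concentrations spanning 20–80% inhibition.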
row,IC50 [µM],Compound
1,1.4,CNC(=O)[C@H](Cc1c[nH]c2ccccc12)NC(=O)[C@@H](CC(=O)NNS(=O)(=O)c1ccc2ccccc2c1)CC(C)C
2,0.174,CCCCCC/C=C(\CC(=O)NNS(=O)(=O)c1ccc(-c2ccc(Br)cc2)cc1)C(=O)N[C@@H](Cc1c(-c2ccccc2)[nH]c2ccccc12)C(=O)NC
3,0.92,CNC(=O)[C@H](Cc1c[nH]c2ccccc12)NC(=O)[C@@H](CC(=O)NNS(=O)(=O)c1ccc(N2C(=O)CCC2=O)cc1)CC(C)C
4,3.86,CNC(=O)[C@H](Cc1c[nH]c2ccccc12)NC(=O)/C(=C/CCc1ccccc1)CC(=O)NNS(=O)(=O)c1ccc(-c2ccc(Br)cc2)cc1
5,0.463,CNC(=O)[C@H](Cc1c(-c2ccccc2)[nH]c2ccccc12)NC(=O)/C(=C/CCc1ccccc1)CC(=O)NNS(=O)(=O)c1ccc(-c2ccc(Br)cc2)cc1
